Active and inactive are the calls of the source. No cut-off for these calls is given here.
Key:
[1] = Selectivity index, ratio of CC50 for human MT4 cells to EC50 for HIV-1 NL 4-3 infected in MT4 cells; format: toxicity, cell-based; conditions: read-out: Ratio CC50/EC50
[2] = test system: Human immunodeficiency virus 1; assay: Antiviral activity against HIV-1 NL 4-3 infected in MT4 cells assessed as inhibition of virus-induced cytopathic effect; format: functional, organism-based; conditions: Human immunodeficiency virus 1, NL 4-3, MT4
In short: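 HIV-1 NL4-3-infected MT-4 cultures; run per a prior method with minor changes. The read-out is protection of cells from virus-induced cytopathic effect. EC50 is the concentration giving 50% protection, derived by curve fitting.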

[3] = target: Nuclear factor NF-kappa-B complex (Homo sapiens) (UniProt Q00653+P19838+Q04206); assay: Inhibition of TNFalpha-stimulated NF-kappaB signaling (unknown origin) expressed in HEK293 cells by luciferase reporter gene assay; format: cell-based
Nuclear factor NF-kappa-B complex (Homo sapiens), sequence (P19838 whole entry, looked up): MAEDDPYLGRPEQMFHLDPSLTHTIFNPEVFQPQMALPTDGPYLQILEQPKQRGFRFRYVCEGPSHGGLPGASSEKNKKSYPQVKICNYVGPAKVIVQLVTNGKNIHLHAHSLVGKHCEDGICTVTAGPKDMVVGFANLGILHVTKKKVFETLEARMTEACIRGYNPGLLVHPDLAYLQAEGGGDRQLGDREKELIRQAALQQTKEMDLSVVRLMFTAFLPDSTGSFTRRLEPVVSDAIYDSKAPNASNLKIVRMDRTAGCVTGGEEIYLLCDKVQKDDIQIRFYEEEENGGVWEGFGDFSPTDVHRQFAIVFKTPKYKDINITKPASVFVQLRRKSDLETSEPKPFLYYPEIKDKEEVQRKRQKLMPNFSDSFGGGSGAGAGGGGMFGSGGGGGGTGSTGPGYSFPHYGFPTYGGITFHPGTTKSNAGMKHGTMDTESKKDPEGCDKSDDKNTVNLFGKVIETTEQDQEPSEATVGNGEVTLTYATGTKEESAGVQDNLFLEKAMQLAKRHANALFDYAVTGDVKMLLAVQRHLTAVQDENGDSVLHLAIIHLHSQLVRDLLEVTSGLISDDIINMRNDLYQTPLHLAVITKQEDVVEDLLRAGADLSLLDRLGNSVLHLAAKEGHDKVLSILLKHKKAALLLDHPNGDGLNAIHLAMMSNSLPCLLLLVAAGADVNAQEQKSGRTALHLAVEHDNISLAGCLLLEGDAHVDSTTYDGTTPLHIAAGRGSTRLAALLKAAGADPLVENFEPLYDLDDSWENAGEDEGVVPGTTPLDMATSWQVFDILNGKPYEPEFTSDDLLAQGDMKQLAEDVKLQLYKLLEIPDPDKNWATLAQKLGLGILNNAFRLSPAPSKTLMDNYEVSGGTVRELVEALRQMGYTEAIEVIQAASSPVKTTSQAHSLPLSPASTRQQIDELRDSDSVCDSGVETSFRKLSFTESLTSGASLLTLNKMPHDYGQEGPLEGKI
Nuclear factor NF-kappa-B complex (Homo sapiens), sequence (Q00653 whole entry, looked up): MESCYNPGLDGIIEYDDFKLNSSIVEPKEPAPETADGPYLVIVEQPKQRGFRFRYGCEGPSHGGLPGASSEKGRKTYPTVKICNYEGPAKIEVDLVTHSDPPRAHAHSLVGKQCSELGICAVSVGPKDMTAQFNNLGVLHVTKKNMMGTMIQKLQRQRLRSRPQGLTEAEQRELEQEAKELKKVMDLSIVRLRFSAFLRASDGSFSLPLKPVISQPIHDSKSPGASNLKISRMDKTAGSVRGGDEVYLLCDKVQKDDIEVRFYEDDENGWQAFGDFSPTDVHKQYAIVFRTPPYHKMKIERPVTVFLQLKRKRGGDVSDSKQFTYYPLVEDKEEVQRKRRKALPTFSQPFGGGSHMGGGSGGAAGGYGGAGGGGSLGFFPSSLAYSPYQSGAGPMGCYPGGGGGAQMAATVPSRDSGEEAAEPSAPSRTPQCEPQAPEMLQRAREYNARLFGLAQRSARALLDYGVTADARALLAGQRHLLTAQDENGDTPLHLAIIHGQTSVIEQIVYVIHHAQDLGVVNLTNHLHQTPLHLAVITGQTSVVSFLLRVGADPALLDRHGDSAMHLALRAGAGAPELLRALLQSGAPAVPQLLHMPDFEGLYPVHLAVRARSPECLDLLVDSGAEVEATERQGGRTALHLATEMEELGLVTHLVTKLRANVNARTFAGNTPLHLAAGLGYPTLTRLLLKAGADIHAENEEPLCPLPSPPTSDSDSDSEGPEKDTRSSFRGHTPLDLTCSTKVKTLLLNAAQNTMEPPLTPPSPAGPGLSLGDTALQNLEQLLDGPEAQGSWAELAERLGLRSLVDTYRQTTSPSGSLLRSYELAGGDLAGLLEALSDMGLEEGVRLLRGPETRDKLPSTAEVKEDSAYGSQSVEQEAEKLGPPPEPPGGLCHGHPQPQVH
Nuclear factor NF-kappa-B complex (Homo sapiens), sequence (Q04206 whole entry, looked up): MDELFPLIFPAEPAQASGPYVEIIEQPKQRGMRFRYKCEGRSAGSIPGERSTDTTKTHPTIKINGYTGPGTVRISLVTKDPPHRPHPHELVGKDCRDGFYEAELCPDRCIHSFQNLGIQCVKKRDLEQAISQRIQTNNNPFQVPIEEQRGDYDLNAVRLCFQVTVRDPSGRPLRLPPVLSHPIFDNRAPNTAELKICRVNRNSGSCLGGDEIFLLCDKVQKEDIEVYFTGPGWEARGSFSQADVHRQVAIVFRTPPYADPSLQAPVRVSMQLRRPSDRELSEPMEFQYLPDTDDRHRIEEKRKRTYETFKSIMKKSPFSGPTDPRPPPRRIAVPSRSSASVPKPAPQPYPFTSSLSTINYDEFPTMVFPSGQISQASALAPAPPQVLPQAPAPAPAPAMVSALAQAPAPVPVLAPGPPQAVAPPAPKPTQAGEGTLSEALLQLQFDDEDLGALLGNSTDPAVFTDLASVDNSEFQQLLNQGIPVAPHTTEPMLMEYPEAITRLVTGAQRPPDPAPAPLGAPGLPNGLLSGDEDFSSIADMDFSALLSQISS

[4] = target: T1, Tyrosine-protein phosphatase non-receptor type 1 (Homo sapiens) (UniProt P18031); assay: Inhibition of PTP1B (unknown origin)
T1 sequence (whole entry): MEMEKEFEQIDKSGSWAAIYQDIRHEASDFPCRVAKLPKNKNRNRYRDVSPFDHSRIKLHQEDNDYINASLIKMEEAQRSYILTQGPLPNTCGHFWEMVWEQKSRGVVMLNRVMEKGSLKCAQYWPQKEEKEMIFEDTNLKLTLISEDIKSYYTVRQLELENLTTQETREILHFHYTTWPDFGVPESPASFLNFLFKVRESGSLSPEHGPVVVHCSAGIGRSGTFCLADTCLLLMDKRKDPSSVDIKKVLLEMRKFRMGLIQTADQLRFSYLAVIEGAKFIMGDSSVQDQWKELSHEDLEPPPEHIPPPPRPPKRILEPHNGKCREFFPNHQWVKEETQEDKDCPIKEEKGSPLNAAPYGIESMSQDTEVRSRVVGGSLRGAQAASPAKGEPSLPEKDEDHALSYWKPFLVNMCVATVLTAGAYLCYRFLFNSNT

[5] = Inhibition of XBP1 mRNA splicing (unknown origin) expressed in mouse B16-F10-XBP1-DBD-luc cells incubated for 8 hrs by luciferase reporter gene assay; format: cell-based

Structure (SMILES)	EC50 [2] [µM]	inhibition [3]	inhibition [4]	selectivity ratio [1]	inhibition [5]
CC1(C)C(=O)CC[C@]2(C)[C@@H]1CC[C@@]13CC[C@@H](C[C@H]12)C(=O)C3		inactive	inactive		inactive
C=C[C@@]1(C)C=C2CC[C@H]3[C@@](C)(CC[C@@H](OC(C)=O)[C@]3(C)C(=O)O)[C@@H]2C[C@@H]1O		inactive	inactive		inactive
C=C1C[C@@]23CC[C@@H]4C(C)(C)C(=O)CC[C@@]4(C)[C@@H]2C[C@@H]1C[C@H]3O		inactive	inactive		inactive
C[C@@]12CCC(=O)[C@@](C)(CO)[C@H]1CC[C@@]13CC[C@@H](C[C@H]12)[C@](O)(CO)C3		inactive	inactive		inactive
C=C1C[C@@]23CC[C@@H]4C(C)(C)C(=O)CC[C@@]4(C)[C@@H]2C[C@@H]1[C@@H](O)[C@H]3O		inactive	inactive		inactive

More lines, main results first:

EC50 [2] [µM]	inhibition [3]	inhibition [4]	Structure (SMILES)	selectivity ratio [1]	inhibition [5]
7.4			CC1=C2[C@H]3O[C@]34CC[C@@H]3C(C)(C)CC[C@H](O)[C@@]3(C)[C@@H]4C[C@H]2OC1=O	10.3	
3.58			CC(=O)O[C@H]1C2=C(C[C@H]3OC(=O)C(C)=C13)[C@@]1(C)[C@H](CC2)C(C)(C)CC[C@@H]1O	8.6	
	inactive	inactive	C=C[C@@]1(C)C=C2CC[C@@H]3[C@@](C)(C=O)[C@H](OC(C)=O)CC[C@@]3(C)[C@@H]2C[C@@H]1O		inactive
	inactive	inactive	C=C[C@@]1(C)C=C2CC[C@@H]3C(C)(C)[C@H](OC(C)=O)CC[C@@]3(C)[C@@H]2C[C@@H]1O		inactive

Reference: ChEMBL document CHEMBL3352335, “Eurifoloids A-R, structurally diverse diterpenoids from Euphorbia neriifolia” (J Nat Prod, 2014)
